Data set [1] can be described thus: Volume of distribution at steady state in rat at 1 mg/kg, iv. The class given is ADME, organism-based. To be noted: in vivo, read-out: Vdss. Put shortly:
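Rats and dog received 1 mg/kg intravenously, formulated in 12% w/v Captisol in water. Volume of distribution was taken at steady state from the iv plasma profile. Three animals per dosing route.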

Data set [2] has as its target T1, Phosphatidylinositol 4,5-bisphosphate 3-kinase catalytic subunit delta isoform (Homo sapiens, UniProt O00329).
T1 sequence (O00329 whole entry): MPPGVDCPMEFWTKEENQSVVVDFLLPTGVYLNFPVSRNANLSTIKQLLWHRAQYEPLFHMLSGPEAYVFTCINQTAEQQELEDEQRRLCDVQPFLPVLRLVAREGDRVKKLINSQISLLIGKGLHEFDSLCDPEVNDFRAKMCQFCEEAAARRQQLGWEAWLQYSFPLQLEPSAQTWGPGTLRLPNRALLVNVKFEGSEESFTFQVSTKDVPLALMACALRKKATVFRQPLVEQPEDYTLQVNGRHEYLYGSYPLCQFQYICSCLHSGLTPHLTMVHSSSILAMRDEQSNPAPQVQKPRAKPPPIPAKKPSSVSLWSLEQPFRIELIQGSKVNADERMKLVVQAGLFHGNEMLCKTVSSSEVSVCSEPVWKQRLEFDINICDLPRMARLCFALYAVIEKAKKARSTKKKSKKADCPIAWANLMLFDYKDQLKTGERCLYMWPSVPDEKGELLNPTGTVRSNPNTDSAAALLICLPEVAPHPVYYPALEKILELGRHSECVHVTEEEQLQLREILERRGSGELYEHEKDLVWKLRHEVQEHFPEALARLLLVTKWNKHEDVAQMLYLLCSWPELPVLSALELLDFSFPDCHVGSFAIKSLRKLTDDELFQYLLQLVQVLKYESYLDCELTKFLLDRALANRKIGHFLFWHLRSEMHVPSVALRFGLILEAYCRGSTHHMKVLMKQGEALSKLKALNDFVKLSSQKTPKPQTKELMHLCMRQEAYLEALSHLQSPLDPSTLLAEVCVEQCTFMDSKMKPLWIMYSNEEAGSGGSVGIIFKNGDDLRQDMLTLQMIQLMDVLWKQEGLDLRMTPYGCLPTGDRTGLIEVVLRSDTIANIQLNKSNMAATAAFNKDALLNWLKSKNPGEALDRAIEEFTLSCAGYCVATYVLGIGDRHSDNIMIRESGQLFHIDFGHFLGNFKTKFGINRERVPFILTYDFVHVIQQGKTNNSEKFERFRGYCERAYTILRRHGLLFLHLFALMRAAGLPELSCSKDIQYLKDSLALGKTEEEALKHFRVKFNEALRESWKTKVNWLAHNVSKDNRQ
The data set is described as follows: Inhibition of PI3K p110delta in human basophil assessed as reduction in anti-FCepsilonR1 mAb-induced basophil activation preincubated for 60 mins followed by anti-FCepsilonR1 mAb stimulation and measured after 25 mins in presence of 25% serum by flow cytometry analysis. The class given is tissue-based.

Data set [3] is described as follows: MRT in Beagle dog at 1 mg/kg, iv measured over 24 hrs by LC/MS/MS analysis. The class given is ADME, organism-based, Canis lupus familiaris. The conditions noted are these: in vivo. Put shortly:
(§1)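 Intravenous 1 mg/kg and oral 5 mg/kg doses. Vehicle: 5% ethanol/55% PEG 400/40% water for rats and dogs; 5% ethanol/22% PEG 400/73% water for cynomolgus; 5% ethanol/25% PEG 400/70% water for rhesus. Half-life and MRT from iv; mean ± SD, n = 3 per route.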

Data set [4] in a line: Oral bioavailability in Beagle dog at 5 mg/kg measured over 24 hrs by LC/MS/MS analysis. Format: ADME, organism-based, Canis lupus familiaris. The conditions noted are these: in vivo. In outline:
as §1

Data set [5] deals with Rattus norvegicus. The data set is described as follows: Antiarthritic activity in Lewis rat model of Freund's incomplete adjuvant-induced arthritis assessed as reduction in ankle swelling at 0.3 mg/kg, po bid administered for 7 days at 12 hrs interval starting from day 10 to day 16 post-immunization by caliper method relative to control. Format: functional. Details: scale not given: the % may be the effect or the level left. To be noted: time 7 day. In outline: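 Established collagen-induced arthritis in female Lewis rats; oral dosing twice daily for 7 days from day 10 after second immunization. Right and left ankle diameters measured by caliper daily, days 9–18; ankle diameter AUC over days 11–18 compared with arthritic vehicle group (ANOVA, p < 0.05). n = 8/treatment group.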

Data set [6] concerns Rattus norvegicus. The data set is described as follows: Antiarthritic activity in po dosed Lewis rat model of Freund's incomplete adjuvant-induced arthritis administered for 7 days at 12 hrs interval starting from day 10 to day 16 post-immunization by microscopic analysis. The class given is functional. To be noted: 168 h, time 7 day. In outline:
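Female Lewis rats with established collagen-induced arthritis dosed orally twice daily for 7 days at 0.3, 1 and 3 mg/kg, starting day 10 after second collagen immunization. Joint histopathology scored for pannus formation, cartilage damage, bone resorption and periosteal bone formation; ED50 derived. n = 8/treatment group, n = 4 normal controls.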

Data set [7] can be described thus: In vivo inhibition of PI3Kdelta in Lewis rat model of Freund's incomplete adjuvant-induced arthritis at 1 mg/kg, po bid administered for 7 days at 12 hrs interval starting from day 10 to day 16 post-immunization relative to control. Format: functional. The conditions noted are these: 168 h, time 7 day. Put shortly:
(§2)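 CIA Lewis rats dosed orally twice daily for 7 days at 0.3, 1 or 3 mg/kg; blood/plasma drug levels taken on day 7, 12 h after final dose, and related to PI3Kδ inhibition at trough.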

Data set [8] can be described thus: In vivo inhibition of PI3Kdelta in Lewis rat model of Freund's incomplete adjuvant-induced arthritis at 3 mg/kg, po bid administered for 7 days at 12 hrs interval starting from day 10 to day 16 post-immunization relative to control. The conditions noted are these: 168 h, time 7 day. Format: functional. In outline:
as §2

A short description of data set [9]: Cmax in Lewis rat at 5 mg/kg, po administered as single dose measured at 2 hrs. Format: ADME, organism-based. Details: route oral, dose 5 mg/kg, time 2 hrs. The conditions noted are these: in vivo. Put shortly:
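Female Lewis rats given a single oral dose of 1 or 5 mg/kg; plasma concentration–time profiles determined; mean ± SD, n = 3.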

Data set [10] addresses T2, Phosphatidylinositol 4,5-bisphosphate 3-kinase catalytic subunit delta isoform (Homo sapiens) (UniProt O00329).
T2 sequence (whole entry): T1 sequence (O00329 whole entry)
The conditions noted are these: Blood, time 7.0 day.

Data set [11] is described as follows: Inhibition of PI3Kdelta in rat whole blood assessed as reduction in anti-IgD induced B-cell activation by measuring decrease in CD86 surface expression by flow cytometry analysis.
The species named for data set [12] is Rattus norvegicus. Described as above.

The record followed here is ChEMBL document CHEMBL4765230, “Discovery of Orally Efficacious Phosphoinositide 3-Kinase δ Inhibitors with Improved Metabolic Stability” (J Med Chem, 2016).

In general, EC50 refers to the concentration at which the effect is half-maximal. One may read the MRT as a mean duration of stay, worked out from the concentration-time curve. A word on the bioavailability: it is dose-corrected exposure relative to a reference, in per cent. Usually ED50 stands for the dose that gives a 50% effect, or the effect in half of the subjects. As a reminder, the inhibition in vivo is the relative decrease from the control value, in per cent. The Cmax is the peak of the concentration-time curve. What is called EC90 is the point of the concentration-response curve where the effect stands at 90%. Consider `N#Cc1c(N)nc(N)nc1N[C@H](c1nc2c(F)ccc(Cl)c2c(=O)n1-c1cccnc1)C1CC1` [GS-9901], for which, in [1], the Vd worked out at 0.83 L/kg. Also, the figures for the EC50 in data set [2] and in data set [11] were 1.3 nM and 1.6 nM, respectively. In addition, in data set [3], the MRT is 2.01 h. Further, the bioavailability in data set [4] is 49%. The Activity with Rattus norvegicus [5] was 31%. In addition, the ED50 in the data set with Rattus norvegicus [6] worked out at 0.6 mg/kg. The inhibition in vivo at 1 mg/kg in [7] worked out at 80%. In addition, in data set [8], the inhibition in vivo at 3 mg/kg was more than 90%. Besides, the Cmax in [9] worked out at 1780 nM. Further, the EC90 in [10] amounted to 21 nM; in the data set filed under Rattus norvegicus [12], 31.5 nM.
